About 2,000 (0.61%) of roughly 330,000 compounds were called active.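 The calls were made as follows: active = inhibition above that plate's mean sample inhibition plus 3 SD (cut at about 26% in these data); inactive = the rest.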 This excerpt belongs to a sample that is enriched for actives.
Test: nonselective Gq signaling inhibition in CHO cells – cell-based, fluorescence, Fluo-8 calcium dye, counter-screen for OX1R antagonist project, primary screen (AID 463079);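 also: 0% = ATP-challenged DMSO wells and 100% = DMSO wells without ATP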
Details: parental CHO-K1, ATP-induced calcium, Fluo-8 fluorescence; at 5.6 µM; active compounds read high
Summary of the method: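 material = parental CHO cells | also added = ATP as calcium-mobilizing challenge | dosing = single point at 5.6 µM | detection = intracellular calcium via Fluo-8 no-wash fluorescent dye | read-out = % inhibition | benchmarks = low control ATP plus DMSO, high control DMSO only | repeats = one well per compound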

SMILES | inhibition
COC(=O)N(c1ccc(OC)cc1)P1(=S)OCCC(C)O1 (stereo not given) | -5.5% (inactive)
CC1=C(C(=O)Nc2ccccc2)S(=O)(=O)CCO1 | -5.31% (inactive)
Cc1cccc(OP(=O)(Oc2cccc(C)c2)OC(c2ccccc2)C(F)(F)F)c1 (stereo not given) | 43% (active)
CCCCCCCCCCCCn1ccc(=N)cc1 | 40% (active)
CCOC(=O)c1c(C)c(C(=O)N2CCC3(CC2)OCCO3)c(C)n1CC | -3.29% (inactive)
O=C1C2(Cl)C3(Cl)C4(Cl)C(Cl)(Cl)C5(Cl)C3(Cl)C1(Cl)C5(Cl)C24Cl (stereo not given) | 48.6% (active)
O=C1NC(=O)C(CCc2ccccn2)(Cc2cccc(Cl)c2Cl)C(=O)N1c1ccc(Br)cc1 (stereo not given) | -47.9% (inactive)
CCN(CC)C(=O)c1ccc(NC(=O)c2cc(-n3cnnc3)ccc2Cl)cc1 | -4.65% (inactive)
c1ccc(CC2CCCCN2)cc1 (stereo not given) | -2.34% (inactive)
CN(C)S(=O)(=O)c1cc(C(=O)N2CCC(C(=O)O)(c3ccccc3)CC2)ccc1Cl | -3.89% (inactive)
CN1CCC(N(C)Cc2cccnc2)CC1 | -10.6% (inactive)
O=C(CSC1c2ccccc2-c2ccccc21)N/N=C/c1ccccc1 | -10.8% (inactive)
ClC(Cl)(Cl)c1ccccc1 | 2.74% (inactive)
Nc1ccc([N+](=O)[O-])cc1 | -2.28% (inactive)
CCN(CC)P(=O)(Oc1cccc(C)c1)N(CC)CC | -16.2% (inactive)

From PubChem BioAssay AID463079 (The Scripps Research Institute Molecular Screening Center, 2010)
